In ChEMBL document CHEMBL3632536, “Novel Fluorinated 8-Hydroxyquinoline Based Metal Ionophores for Exploring the Metal Hypothesis of Alzheimer's Disease” (ACS Med Chem Lett, 2015):
pEC50: −log10 of the molar value. The source made the active and inactive calls. The rule behind the calls is not given here.

Key:
[1] = test system: SH-SY5Y; experiment: Ionophoric activity in human SH-SY5Y cells assessed as increase in cellular Cu uptake at 20 uM after 6 hrs by ICP-MS analysis relative to vehicle-treated control; format: functional
Outline: (§1)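 SH-SY5Y neuronal cells exposed to each compound at 20 μM for 6 h. Cellular Zn, Cu and Fe content then determined by ICP-MS and compared with untreated control level.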

[2] = test system: SH-SY5Y; experiment: Ionophoric activity in human SH-SY5Y cells assessed as increase in cellular Zn uptake at 20 uM after 6 hrs by ICP-MS analysis relative to vehicle-treated control; format: functional; outline: as §1
[3] = test system: SH-SY5Y; experiment: Ionophoric activity in human SH-SY5Y cells assessed as increase in cellular Fe uptake at 20 uM after 6 hrs by ICP-MS analysis relative to vehicle-treated control; format: functional, cell-based; outline: as §1
[4] = Reversal of Zn-induced human soluble amyloid beta (1 to 42) aggregation after 30 mins by bis-ANS-based fluorometric analysis
Outline: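 Soluble Aβ oligomer aggregation monitored fluorometrically with bis-ANS.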

| SMILES | Activity [1] | Activity [2] | Activity [3] | pEC50 [4] | fold change (FC) [1] | fold change (FC) [2] |
| --- | --- | --- | --- | --- | --- | --- |
| Oc1cccc2ccc(F)nc12 | inactive | inactive | inactive | < 3.92 |  |  |
| Oc1c(F)cc(I)c2cccnc12 |  |  |  | 5.64 |  |  |
| Oc1c(Br)cc(F)c2cccnc12 |  |  |  | 5.43 | 6 | >2 |
| Oc1cc(F)cc2cccnc12 | Active | inactive | inactive |  |  |  |
| Oc1ccccc1/N=C/c1ccc(F)cc1 |  | inactive | inactive | 4.81 |  |  |
| Oc1c(F)ccc2cccnc12 | Active | inactive | inactive |  |  |  |
| Oc1c(Cl)cc(Cl)c2ccc(COCCF)nc12 |  |  | inactive | 5.62 |  |  |
| Oc1c(Cl)cc(F)c2cccnc12 |  |  |  | 5.28 | 6 | >2 |
| Oc1c(I)cc(Cl)c2cccnc12 [CLIOQUINOL] | Active | Active |  | 5.74 |  |  |
| Oc1c(F)cc(Cl)c2cccnc12 |  |  |  | 5.31 |  |  |
| CN(Cc1cn(CCCF)nn1)Cc1ccc2c(Cl)cc(Cl)c(O)c2n1 |  |  | inactive | 5.35 |  | >2 |
| Oc1ccc(F)c2cccnc12 | Active | inactive | inactive |  |  |  |
| CN(Cc1cn(CCCCF)nn1)Cc1ccc2c(Cl)cc(Cl)c(O)c2n1 |  |  | inactive | 5.55 |  | >2 |
| COc1cccc2ccc(Cl)nc12 |  | inactive | inactive |  |  |  |
| Oc1cccc2cc[nH]c12 |  | inactive | inactive |  |  |  |
| Oc1cccc2cc(F)cnc12 | Active | inactive | inactive |  |  |  |
| Oc1c(Cl)cc(Cl)c2ccc(COCCCCF)nc12 | Active |  | inactive | 5.70 |  |  |
| Oc1c(I)cc(F)c2cccnc12 |  |  |  | 5.60 | 6 | >2 |
| Oc1cccc2nccnc12 |  | inactive | inactive |  |  |  |
| Oc1cccc2cccnc12 | Active | inactive | inactive |  |  |  |
| CN(Cc1cn(CCF)nn1)Cc1ccc2c(Cl)cc(Cl)c(O)c2n1 |  |  | inactive | 5.64 |  | >2 |
| CN(C)Cc1ccc2c(Cl)cc(Cl)c(O)c2n1 | Active | Active |  | 5.70 |  |  |
| Oc1c(F)cc(Br)c2cccnc12 |  |  |  | 5.46 |  |  |
